# According to ChEMBL document CHEMBL5360543, “Designed multiple ligands for the treatment of type 2 diabetes mellitus and its complications: Discovery of (5-arylidene-4-oxo-2-thioxothiazolidin-3-yl)alkanoic acids active as novel dual-targeted PTP1B/AKR1B1 inhibitors” (Eur J Med Chem, 2023):
# Calls of active or inactive are those of the source. The calls are words filed in the database; no cut-off is given here.
# Assays:
# [1] = biological target: T1, Tyrosine-protein phosphatase non-receptor type 1 (Homo sapiens, UniProt P18031); assay: Non-competitive inhibition of N-terminal polyHis-tagged human PTP1B1 (1 to 303 residues) expressed in Escherichia coli BL21(DE3)pLysS assessed as apparent dissociation constant for ESI complex using pNPP as substrate by Lineweaver-Burk plot analysis
# T1 sequence (P18031 whole entry): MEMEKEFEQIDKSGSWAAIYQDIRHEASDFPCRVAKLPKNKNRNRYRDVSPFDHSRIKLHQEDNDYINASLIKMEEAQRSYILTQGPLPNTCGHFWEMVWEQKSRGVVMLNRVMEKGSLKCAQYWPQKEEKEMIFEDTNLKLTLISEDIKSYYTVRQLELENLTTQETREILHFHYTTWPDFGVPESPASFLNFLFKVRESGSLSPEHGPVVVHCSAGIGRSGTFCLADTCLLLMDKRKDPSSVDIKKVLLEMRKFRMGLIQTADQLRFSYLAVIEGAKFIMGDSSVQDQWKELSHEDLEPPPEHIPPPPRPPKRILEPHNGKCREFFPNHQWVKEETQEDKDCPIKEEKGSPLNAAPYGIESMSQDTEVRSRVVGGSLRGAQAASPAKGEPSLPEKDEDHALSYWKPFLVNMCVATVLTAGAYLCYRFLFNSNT
# Outline: (§1)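 PTP1B initial pNPP hydrolysis rates measured at seven pNPP concentrations (0.5–25 mM) and at least three inhibitor concentrations, in triplicate. Data fitted to Michaelis–Menten; KM and Vmax dependence on inhibitor analysed by Lineweaver–Burk plots.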
# [2] = biological target: T1, Tyrosine-protein phosphatase non-receptor type 1; assay: Non-competitive inhibition of N-terminal polyHis-tagged human PTP1B1 (1 to 303 residues) expressed in Escherichia coli BL21(DE3)pLysS assessed as apparent dissociation constant for EI complex using pNPP as substrate by Lineweaver-Burk plot analysis; outline: as §1
# [3] = biological target: T2, Aldo-keto reductase family 1 member B1 (Homo sapiens, UniProt P15121); assay: Ratio of Ki for human recombinant AKR1B1 expressed in Escherichia coli BL21(DE3)pLysS assessed as apparent dissociation constant for EI complex to Ki for human recombinant AKR1B1 expressed in Escherichia coli BL21(DE3)pLysS assessed as apparent dissociation constant for ESI complex
# Outline: (§2)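 AKR1B1 rates measured at varied L-idose concentrations with and without several inhibitor concentrations, then Lineweaver–Burk analysis. […] Tight binders fitted with the Morrison equation, KM for L-idose taken as 3.8 mM. At least three independent experiments.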
# Homo sapiens = organism: Homo sapiens; assay: Selectivity index, ratio of IC50 for inhibition of N-terminal polyHis-tagged human recombinant TC-PTPb (1 to 415 residues) expressed in Escherichia coli BL21(DE3)pLysS to IC50 for inhibition of N-terminal polyHis-tagged human PTP1B1 (1 to 303 residues) expressed in Escherichia coli BL21(DE3)pLysS
# [4] = biological target: T3, Tyrosine-protein phosphatase non-receptor type 1 (Mus musculus) (UniProt P35821); assay: Inhibition of PTP1B in mouse C2C12 cells assessed as potentiation of insulin-induced Akt phosphorylation by measuring increase in ratio of pAkt to Akt at 20 uM treated for 15 mins in presence of insulin by western blot analysis; format: cell-based
# T3 sequence (whole entry): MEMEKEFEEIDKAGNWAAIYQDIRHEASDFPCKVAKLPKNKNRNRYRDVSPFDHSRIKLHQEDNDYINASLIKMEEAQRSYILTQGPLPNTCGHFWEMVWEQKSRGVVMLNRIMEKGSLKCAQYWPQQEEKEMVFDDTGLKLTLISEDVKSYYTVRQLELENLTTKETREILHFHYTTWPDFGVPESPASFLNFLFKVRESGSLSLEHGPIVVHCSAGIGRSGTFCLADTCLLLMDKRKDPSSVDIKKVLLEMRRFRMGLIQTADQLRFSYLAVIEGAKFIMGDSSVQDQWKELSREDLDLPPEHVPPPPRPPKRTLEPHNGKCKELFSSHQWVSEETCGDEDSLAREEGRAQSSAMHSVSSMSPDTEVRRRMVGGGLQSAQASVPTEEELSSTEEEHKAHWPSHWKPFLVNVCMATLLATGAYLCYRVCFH
# Outline: (§3)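 C2C12 cells starved 24 h, then given 10 nM insulin, 20 µM compound, or both, for 15 min. Washed in cold PBS, lysed in 1X Laemmli buffer, run on SDS-PAGE, blotted to PVDF. Probed with antibodies to phospho-Akt and total Akt, with actin as loading control. Bands quantified; triplicate, mean ± SD (n = 3).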
# C2C12 [5] = assay: Cytotoxicity against mouse C2C12 cells assessed as reduction in cell viability at 20 uM incubated for 24 hrs by MTT assay; format: toxicity, cell-based; conditions: c2c12, 24 h
# Outline: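 C2C12 myoblasts were differentiated for 96 h in DMEM with 2% horse serum, then held 24 h in complete medium with 20 µM compound, DMSO vehicle as control. MTT 0.5 mg/mL was added, cells lysed in DMSO, absorbance read, and values normalized to vehicle. Quadruplicate, mean ± SD (n = 4).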
# [6] = biological target: T2, Aldo-keto reductase family 1 member B1; assay: Inhibition of human recombinant AKR1B1 expressed in Escherichia coli BL21(DE3)pLysS using L-idose as substrate by NADPH oxidation based absorbance analysis
# [7] = biological target: T4, Tyrosine-protein phosphatase non-receptor type 2 (Homo sapiens, UniProt P17706); assay: Inhibition of N-terminal polyHis-tagged human recombinant TC-PTPb (1 to 415 residues) expressed in Escherichia coli BL21(DE3)pLysS
# T4 sequence (P17706 whole entry): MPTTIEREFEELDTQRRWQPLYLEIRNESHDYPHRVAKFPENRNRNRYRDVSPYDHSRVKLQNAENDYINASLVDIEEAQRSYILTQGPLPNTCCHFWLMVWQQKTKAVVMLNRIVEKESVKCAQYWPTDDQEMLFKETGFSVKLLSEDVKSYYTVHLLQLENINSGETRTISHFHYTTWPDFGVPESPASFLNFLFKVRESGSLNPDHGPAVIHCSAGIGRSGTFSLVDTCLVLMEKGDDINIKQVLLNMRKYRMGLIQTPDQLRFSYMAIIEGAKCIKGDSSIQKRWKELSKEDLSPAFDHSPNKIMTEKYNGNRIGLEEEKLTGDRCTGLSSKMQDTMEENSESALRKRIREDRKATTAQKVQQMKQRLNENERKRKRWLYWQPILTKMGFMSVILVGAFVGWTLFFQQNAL
# [8] = biological target: T5, Tyrosine-protein phosphatase non-receptor type 1 (Homo sapiens) (UniProt P18031); assay: Reversible inhibition of N-terminal polyHis-tagged human PTP1B1 (1 to 303 residues) expressed in Escherichia coli BL21(DE3)pLysS using pNPP as substrate pretreated with enzyme for 60 mins followed by 400-fold dilution with buffer containing substrate and measured after 15 mins by spectrophotometric analysis; conditions: time 75.0 min
# T5 sequence (whole entry): T1 sequence (P18031 whole entry)
# Outline: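 PTP1B incubated 60 min at 37 °C with saturating inhibitor, then diluted 400-fold into assay buffer containing 2.5 mM pNPP. Stopped after 15 min with 0.2 M KOH; absorbance read at 400 nm. Normalized to enzyme diluted with DMSO; mean ± SEM (n = 3).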
# [9] = biological target: T2, Aldo-keto reductase family 1 member B1; assay: Mixed non-competitive inhibition of human recombinant AKR1B1 expressed in Escherichia coli BL21(DE3)pLysS assessed as apparent dissociation constant for EI complex using L-idose as substrate by secondary plot analysis; outline: as §2
# [10] = biological target: T1, Tyrosine-protein phosphatase non-receptor type 1; assay: Inhibition of N-terminal polyHis-tagged human PTP1B1 (1 to 303 residues) expressed in Escherichia coli BL21(DE3)pLysS using pNPP as substrate by spectrophotometric analysis
# Outline: (§4)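 His-tagged human PTP1B (1–303) from E. coli BL21(DE3)pLysS, assayed in 0.075 M β,β-dimethylglutarate pH 7.0 with 1 mM EDTA, 0.1 mM DTT and pNPP. Reaction stopped with 0.1 M KOH; p-nitrophenol read at 400 nm. IC50 from 15–16 inhibitor concentrations in triplicate, normalized to control, fitted by nonlinear regression. Single-point residual activity at 5 µM.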
# [11] = biological target: T3, Tyrosine-protein phosphatase non-receptor type 1 (Mus musculus); assay: Inhibition of PTP1B in mouse C2C12 cells assessed as increase in Akt phosphorylation by measuring increase in ratio of pAkt to Akt at 20 uM treated for 15 mins by western blot analysis; format: cell-based; outline: as §3
# [12] = biological target: T2, Aldo-keto reductase family 1 member B1; assay: Mixed non-competitive inhibition of human recombinant AKR1B1 expressed in Escherichia coli BL21(DE3)pLysS assessed as apparent dissociation constant for ESI complex using L-idose as substrate by secondary plot analysis; outline: as §2
# [13] = biological target: T2, Aldo-keto reductase family 1 member B1; assay: Reversible inhibition of human recombinant AKR1B1 expressed in Escherichia coli BL21(DE3)pLysS assessed as recovery of enzyme activity using L-idose as substrate measured after extensive dialysis by NADPH oxidation based absorbance analysis; design: scale not given: the % may be the effect or the level left
# [14] = biological target: T5, Tyrosine-protein phosphatase non-receptor type 1 (Homo sapiens); assay: Inhibition of N-terminal polyHis-tagged human PTP1B1 (1 to 303 residues) expressed in Escherichia coli BL21(DE3)pLysS assessed as enzyme residual activity using pNPP as substrate at 5 uM by spectrophotometric analysis; outline: as §4
# [15] = biological target: T1, Tyrosine-protein phosphatase non-receptor type 1; assay: Mixed non-competitive inhibition of N-terminal polyHis-tagged human PTP1B1 (1 to 303 residues) expressed in Escherichia coli BL21(DE3)pLysS assessed as apparent dissociation constant for EI complex using pNPP as substrate by Lineweaver-Burk plot analysis; outline: as §1
# C2C12 [16] = assay: Effect on total Akt protein expression in mouse C2C12 cells at 20 uM incubated for 15 mins by SDS-PAGE analysis; format: functional, cell-based; outline: as §3
# C2C12 [17] = assay: Effect on total Akt protein expression in mouse C2C12 cells at 20 uM incubated for 15 mins in presence of insulin by SDS-PAGE analysis; format: functional, cell-based; outline: as §3
# [18] = biological target: T1, Tyrosine-protein phosphatase non-receptor type 1; assay: Mixed non-competitive inhibition of N-terminal polyHis-tagged human PTP1B1 (1 to 303 residues) expressed in Escherichia coli BL21(DE3)pLysS assessed as apparent dissociation constant for ESI complex using pNPP as substrate by Lineweaver-Burk plot analysis; outline: as §1
# C2C12 [19] = assay: Insulin-mimetic activity in mouse C2C12 cells assessed as stimulation of 2-NBDG uptake at 20 uM pretreated with compound for 15 mins followed by 2-NBDG addition and measured after 3 hrs by flow cytometry; format: functional, cell-based; conditions: time 195.0 min
# Outline: (§5)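 C2C12 cells serum-starved 24 h, then 15 min with 10 nM insulin, 20 µM compound, or both. Washed, then 3 h in starvation medium containing 40 µM 2-NBDG. Trypsinized, washed, and fluorescence measured by flow cytometry. Quadruplicate; mean fluorescence ± SD.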
# C2C12 [20] = assay: Insulin-mimetic activity in mouse C2C12 cells assessed as stimulation of 2-NBDG uptake at 20 uM pretreated with compound and insulin for 15 mins followed by 2-NBDG addition and measured after 3 hrs by flow cytometry; format: functional, cell-based; conditions: time 195.0 min; outline: as §5
Compound,Ratio Ki [3],Ratio IC50 (Homo sapiens),inhibition [4],IC50 [6],IC50 [7],inhibition [8],Ki [9],IC50 [10],inhibition [11],Ki [12],Activity [13],Activity [14],Activity (C2C12 [5]),other results
O=C(O)CN1C(=O)/C(=C/c2ccc(OCCCCc3ccccc3)cc2)SC1=S,2,48,inactive,330 nM,193000 nM,Active,1300 nM,4000 nM,inactive,410 nM,> 90%,,Non-Toxic,Ki [1]: 17500 nM; Ki [2]: 12100 nM
O=C(O)CCN1C(=O)/C(=C/c2ccc(OCCCc3ccccc3)cc2)SC1=S,,,,38200 nM,,,,,,,,99.8%,,
O=C(O)CCN1C(=O)/C(=C/c2cccc(OCCCCc3ccccc3)c2)SC1=S,2,8,Active,2100 nM,25800 nM,Active,4000 nM,3200 nM,Active,1100 nM,> 90%,,Non-Toxic,Ki [15]: 900 nM; Activity (C2C12 [16]): inactive; Activity (C2C12 [17]): inactive; Ki [18]: 6600 nM; Activity (C2C12 [19]): Active; Activity (C2C12 [20]): Active
O=C(O)CN1C(=O)/C(=C/c2cccc(OCCCc3ccccc3)c2)SC1=S,,,,50 nM,,,,,,,,81%,,

# The remaining molecules from weak to strong by IC50 [6], led by results:
Ratio Ki [3],Ratio IC50 (Homo sapiens),inhibition [4],IC50 [6],IC50 [7],inhibition [8],Ki [9],IC50 [10],inhibition [11],Ki [12],Activity [13],Activity [14],Compound,Activity (C2C12 [5]),other results
,,,2100 nM,,,,,,,,77%,O=C(O)CCN1C(=O)/C(=C/c2cccc(OCCCOc3ccccc3)c2)SC1=S,,
,,,80 nM,,,,,,,,100%,O=C(O)CN1C(=O)/C(=C/c2cccc(OCCCOc3ccccc3)c2)SC1=S,,
